Results taken from ChEMBL document CHEMBL4043301, “Tetrahydroquinoline Ring as a Versatile Bioisostere of Tetralin for Melatonin Receptor Ligands” (J Med Chem, 2018).

Assays:
Homo sapiens = species: Homo sapiens; experiment: Selectivity ratio of Ki for human MT1 receptor to Ki for human MT2 receptor
[1] = target: T1, Melatonin receptor type 1B (Homo sapiens, UniProt P49286); experiment: Displacement of 2-[125I]-Iodomelatonin from human MT2 receptor expressed in CHO cell membranes after 120 mins by filter binding method
T1 sequence (P49286 whole entry): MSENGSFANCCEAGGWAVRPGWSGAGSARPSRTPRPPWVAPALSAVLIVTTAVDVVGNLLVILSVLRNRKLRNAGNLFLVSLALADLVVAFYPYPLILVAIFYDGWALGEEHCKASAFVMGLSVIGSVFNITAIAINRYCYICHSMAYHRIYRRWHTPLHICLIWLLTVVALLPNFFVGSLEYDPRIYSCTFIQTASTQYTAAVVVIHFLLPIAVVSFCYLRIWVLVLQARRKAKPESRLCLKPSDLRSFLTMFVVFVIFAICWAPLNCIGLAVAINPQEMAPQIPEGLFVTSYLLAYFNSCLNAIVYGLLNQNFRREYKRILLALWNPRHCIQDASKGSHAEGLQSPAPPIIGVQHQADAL
Procedure, shortened: (§1)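 Membranes from CHO cells stably expressing human MT1 or MT2 were incubated with 20 pM 2-[125I]-iodomelatonin and test drug in 50 mM Tris-HCl pH 7.4, 5 mM MgCl2, for 120 min at 37 °C. Nonspecific binding was set with 1 µM melatonin. Filtration onto PEI-soaked GF/B filters. Seven concentrations in duplicate gave IC50, converted to Ki by Cheng-Prusoff. Ki is the geometric mean of ≥2 experiments.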

[2] = target: T2, Melatonin receptor type 1B (Homo sapiens) (UniProt P49286); experiment: (§2) Intrinsic activity at human MT2 receptor expressed in CHO cell membranes after 1 hr by [35S]GTPgammaS binding assay; assay type: functional
T2 sequence (whole entry): T1 sequence (P49286 whole entry)
Procedure, shortened: (§3)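 CHO-MT1 or MT2 membranes (20 µg/mL) were incubated with drug and 0.2 nM [35S]GTPγS for 1 h at room temperature. Buffer was 20 mM HEPES pH 7.4, 100 mM NaCl, 3 µM GDP, 3 mM MgCl2, 20 µg/mL saponin. Nonspecific binding was set with 10 µM GTPγS, followed by filtration. Seven concentrations in duplicate gave Emax, relative to 1 µM melatonin. Emax is the arithmetic mean ± SEM of ≥2 experiments.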

[3] = target: T3, Melatonin receptor type 1A (Homo sapiens, UniProt P48039); experiment: Intrinsic activity at human MT1 receptor expressed in CHO cell membranes after 1 hr by [35S]GTPgammaS binding assay; assay type: functional; procedure, shortened: as §3
T3 sequence (P48039 whole entry): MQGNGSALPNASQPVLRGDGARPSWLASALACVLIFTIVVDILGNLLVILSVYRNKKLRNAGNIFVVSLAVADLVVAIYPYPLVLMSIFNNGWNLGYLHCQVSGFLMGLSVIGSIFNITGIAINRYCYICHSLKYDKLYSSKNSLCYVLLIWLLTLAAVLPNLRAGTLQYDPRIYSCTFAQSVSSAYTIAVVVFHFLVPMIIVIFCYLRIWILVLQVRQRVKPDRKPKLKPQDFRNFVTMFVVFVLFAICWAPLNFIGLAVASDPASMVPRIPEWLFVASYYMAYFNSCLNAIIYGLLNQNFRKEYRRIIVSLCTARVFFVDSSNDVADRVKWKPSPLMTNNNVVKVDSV

[4] = target: T3, Melatonin receptor type 1A; experiment: Displacement of 2-[125I]-Iodomelatonin from human MT1 receptor expressed in CHO cell membranes after 120 mins by filter binding method; procedure, shortened: as §1
[5] = target: T1, Melatonin receptor type 1B; experiment: as §2; assay type: functional; procedure, shortened: as §3

Row | Ratio Ki (Homo sapiens) | Ki [1] | Emax [2] | Emax [3] | Ki [4] | EC50 [5] | EC50 [3] | Structure (SMILES)
1 | 270 | 0.23 nM | 78% | 61% | 62 nM | – | – | CCC(=O)NC[C@@H]1CCc2ccccc2[C@H]1c1ccccc1 (racemic)
2 | – | – | 5% | 25% | – | – | – | CC(=O)NCC1Cc2ccccc2N(c2ccccc2)C1 (stereo in doubt; (+)-15e) [listing 1 of 2 here]
3 | 149 | 6 nM | – | – | 892 nM | > 10000 nM | – | CCC(=O)NC1Cc2ccccc2N(Cc2ccccc2)C1 (racemic)
4 | 59 | 1 nM | 28% | – | 59 nM | 3 nM | – | CC(=O)NCC1Cc2ccccc2N(Cc2ccccc2)C1 (racemic)
5 | 5.2 | 47 nM | 47% | – | 246 nM | 80 nM | – | CC(=O)NCC1Cc2ccccc2N(CCc2ccccc2)C1 (racemic)
6 | 16 | 0.22 nM | 75% | 56% | 3.5 nM | – | – | CCC(=O)NC[C@@H]1CCc2ccccc2[C@@H]1c1ccccc1 (racemic)
7 | – | 1.38 nM | – | – | 3.02 nM | – | – | CC(=O)NCC1Cc2ccccc2N(c2ccccc2)C1 (single isomer, unassigned; (-)) [listing 1 of 2 here]
8 | 7.4 | 3.8 nM | 30% | 16% | 28 nM | – | – | CCC(=O)NCC1=C(c2ccccc2)c2ccccc2CC1
9 | – | 0.3 to 1.2 nM | – | – | 2.4 to 3 nM | > 10000 nM | > 10000 nM | CC(=O)NCC1Cc2ccccc2N(c2ccccc2)C1 (racemic) [listing 1 of 2 here]
10 | – | – | 29% | 30% | – | – | – | CC(=O)NCC1Cc2ccccc2N(c2ccccc2)C1 (single isomer, unassigned; (-)) [listing 2 of 2 here]
11 | 3.9 | 110 nM | – | – | 430 nM | – | – | CC(=O)NCC1CNc2ccccc2C1 (racemic)
12 | – | 0.78 nM | – | – | 1.58 nM | – | – | CC(=O)NCC1Cc2ccccc2N(c2ccccc2)C1 (stereo in doubt; (+)-15e) [listing 2 of 2 here]
13 | 7.1 | 0.48 nM | 75% | 82% | 3.4 nM | – | – | CCC(=O)NC[C@@H]1CN(C)c2ccccc2[C@@H]1c1ccccc1 (racemic)
14 | 5.5 | 15 nM | 32% | – | 83 nM | 10 nM | > 10000 nM | CC(=O)NCC1Cc2ccccc2N(C)C1 (racemic)
15 | 11 | 2 nM | 41% | 29% | 22 nM | 1 nM | 20 nM | CCC(=O)NC1Cc2ccccc2N(c2ccccc2)C1 (racemic)
16 | 10 | – | 10% | 27% | – | – | – | CC(=O)NCC1Cc2ccccc2N(c2ccccc2)C1 (racemic) [listing 2 of 2 here]
17 | 20 | 1 nM | 59% | – | 20 nM | 7 nM | > 10000 nM | CCN1CC(CNC(C)=O)Cc2ccccc21 (racemic)
